Laboratory results taken from ChEMBL document CHEMBL5380838, “Novel Aryl Sulfonamide Derivatives as NLRP3 Inflammasome Inhibitors for the Potential Treatment of Cancer” (J Med Chem, 2023).
Active and inactive are the calls of the source. The calls are words filed in the database; no cut-off is given here.

Legend:
[1] = test system: THP-1; assay: Cytotoxicity against human THP-1 cells assessed as reduction in cell viability at 1 uM measured after 48 hrs by RealTime-Glo MT assay; format: toxicity, cell-based; conditions: thp-1, 48 h
Outline: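 THP-1 cells (10 × 10^4/well) treated with inhibitors at 1 µM and kept 48 h; RealTime-Glo reagent added, luminescence read every 12 h as a proxy for metabolically active cells; means of RLU ± SEM.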

[2] = test system: THP-1; assay: Suppression of NLRP3 expression in LPS-treated human THP-1 cells at 1 to 1000 nM incubated for 30 mins followed by ATP stimulation for 1 hr […]; format: functional, cell-based; conditions: dose 1-1000 nM, time 90.0 min
[3] = test system: THP-1; assay: Suppression of caspase-1 expression in LPS-treated human THP-1 cells at 1 to 1000 nM incubated for 30 mins followed by ATP stimulation for 1 hr by […]; format: functional, cell-based; conditions: dose 1-1000 nM, time 90.0 min
Outline: (§1)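 PMA-differentiated THP-1 cells (1 × 10^6/well) primed with LPS 1 µg/mL for 3 h, then DMSO or compound in serum-free medium for 30 min, then 5 mM ATP for 1 h. RIPA lysates (20 µg) and concentrated supernatants run on SDS-PAGE and western blotted for NLRP3, ASC, caspase-1 and IL-1β, normalized to GAPDH; three independent experiments.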

[4] = test system: THP-1; assay: Suppression of ASC expression in LPS-treated human THP-1 cells at 1 to 1000 nM incubated for 30 mins followed by ATP stimulation for 1 hr […]; format: functional, cell-based; conditions: dose 1-1000 nM, time 90.0 min; outline: as §1
[5] = test system: THP-1; assay: Suppression of pro-IL-1beta expression in LPS-treated human THP-1 cells at 1 to 1000 nM incubated for 30 mins followed by ATP stimulation for 1 hr […]; format: functional, cell-based; conditions: dose 1-1000 nM, time 90.0 min
[6] = test system: THP-1; assay: Suppression of caspase-1 p10 expression in LPS-treated human THP-1 cells at 1 to 1000 nM incubated for 30 mins followed by ATP stimulation for 1 hr […]; format: functional, cell-based; conditions: dose 1-1000 nM, time 90.0 min
[7] = test system: THP-1; assay: Suppression of IL-1beta processing in LPS-treated human THP-1 cells at 1 to 1000 nM incubated for 30 mins followed by ATP stimulation for 1 hr by ELISA method; format: functional, cell-based; conditions: dose 1-1000 nM, time 90.0 min
[8] = test system: BMDM; assay: Effect on NLRC4 inflammasome activation in LPS-treated mouse BMDM cells assessed as IL-1beta release at 1 uM incubated for 30 mins followed by Salmonella typhimurium flagellin stimulation for 2 hrs by ELISA method; format: functional, cell-based; conditions: time 150.0 min
Outline: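 BMDMs primed with LPS 100 ng/mL for 3 h, then compound 1 µM in serum-free medium for 30 min, then flagellin 100 ng/mL for 2 h; supernatant mouse IL-1β by ELISA.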

[9] = test system: BMDM; assay: Effect on AIM2 inflammasome activation in LPS-treated mouse BMDM cells assessed as IL-1beta release at 1 uM incubated for 30 mins followed by Poly (dA:dT) stimulation for 4 hrs by ELISA method; format: functional, cell-based; conditions: time 270.0 min
Outline: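 BMDMs primed with LPS 100 ng/mL for 3 h, then compound 1 µM in serum-free medium for 30 min, then poly(dA:dT) 1 µg/mL transfected with lipofectamine 2000 for 4 h; supernatant mouse IL-1β by ELISA.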

[10] = test system: BMDM; assay: Effect on ASC level in LPS-treated mouse BMDM cells at 1 uM incubated for 30 mins followed by ATP stimulation for 1 hr by Hoechst staining based microscopy; format: functional, cell-based; conditions: time 90.0 min
Outline: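 BMDMs primed with LPS 1 µg/mL for 2 h, given DMSO or compound 1 µM for 30 min, then 5 mM ATP for 1 h. Cells fixed in 4% PFA, permeabilized with 0.1% Triton X-100, stained with anti-ASC overnight at 4 °C plus fluorescent secondary, nuclei Hoechst 1 µM; confocal imaging with 63× oil objective.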

[11] = test system: BMDM; assay: Effect on NLRP3-ASC interaction in LPS-treated mouse BMDM cells at 1 uM incubated for 30 mins followed by ATP stimulation for 1 hr by co-immunoprecipitation based Western blot analysis; format: functional, cell-based; conditions: time 90.0 min
Outline: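 BMDMs (1 × 10^7) primed with LPS 2 h, treated 1 µM compound 30 min, then ATP 1 h; lysed in HEPES/NaCl/glycerol/EDTA/0.5% Triton buffer with protease/phosphatase inhibitors; NLRP3–ASC co-immunoprecipitation, bait eluted in Laemmli buffer, western blot; representative of three independent experiments.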

[12] = test system: Mus musculus; assay: Antiinflammatory activity in LPS-induced C57BL/6 mouse assessed as reduction in IL-1beta production in peritoneal exudate at 25 mg/kg, ip pretreated for 30 mins followed by LPS induction measured after 4 hrs by ELISA method; format: functional, organism-based; conditions: time 4.5 hrs
Outline: (§2)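 C57BL/6 mice given inhibitor 25 mg/kg IP (vehicle DMSO) 30 min before IP LPS 1 mg/kg; after 4 h, peritoneal exudate and blood collected, plasma from centrifugation 1000g 15 min 4 °C; IL-1β measured by ELISA; mean ± SEM of three independent experiments.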

[13] = test system: Mus musculus; assay: Antiinflammatory activity in LPS-induced C57BL/6 mouse assessed as reduction in IL-1beta production in plasma at 25 mg/kg, ip pretreated for 30 mins followed by LPS induction measured after 4 hrs by ELISA method; format: functional, organism-based; conditions: time 4.5 hrs; outline: as §2
[14] = test system: B16-F10; assay: Antitumor activity against cytosolic luciferase-transfected mouse B16-F10 cells xenografted in C57BL/6 mouse assessed as tumor reduction at 25 mg/kg, ip administered thrice weekly measured after 14 days by bioluminescence assay; format: functional, organism-based; conditions: time 14.0 day
Outline: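 Female C57BL/6 mice aged 6–8 weeks inoculated subcutaneously with 1 × 10^6 B16-F10 cells stably expressing cytosolic luciferase. From day 5, IP dosing of 25 mg/kg thrice weekly, DMSO for controls, five mice per group. Imaging after IP D-luciferin 150 mg/kg under 2.5% isoflurane, read after 15 min. Caliper volume = π/6 × a × b². Tumors excised day 14.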

[15] = test system: B16-F10; assay: Effect on NLRP3 expression in cytosolic luciferase-transfected mouse B16-F10 cells xenografted in C57BL/6 mouse at 25 mg/kg, ip administered thrice weekly measured after 14 days by Western blot analysis; format: functional, organism-based; conditions: time 14.0 day
Outline: (§3)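 Tumors from luciferase-expressing B16-F10 grafts in C57BL/6 mice, dosed IP at 25 mg/kg thrice weekly (DMSO controls), were excised at endpoint and homogenized in sucrose/HEPES/IGEPAL lysis buffer. Lysates were western blotted and bands expressed as fold ratio over β-actin (n = 5).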

[16] = test system: B16-F10; assay: Effect on total caspase-1 expression in cytosolic luciferase-transfected mouse B16-F10 cells xenografted in C57BL/6 mouse at 25 mg/kg, ip administered thrice weekly measured after 14 days by Western blot analysis; format: functional, organism-based; conditions: time 14.0 day; outline: as §3
[17] = test system: B16-F10; assay: Effect on cleaved caspase-1 expression in cytosolic luciferase-transfected mouse B16-F10 cells xenografted in C57BL/6 mouse at 25 mg/kg, ip administered thrice weekly measured after 14 days by Western blot analysis; format: functional, organism-based; conditions: time 14.0 day; outline: as §3
[18] = test system: B16-F10; assay: Effect on ASC expression in cytosolic luciferase-transfected mouse B16-F10 cells xenografted in C57BL/6 mouse at 25 mg/kg, ip administered thrice weekly measured after 14 days by Western blot analysis; format: functional, organism-based; conditions: time 14.0 day; outline: as §3
[19] = test system: B16-F10; assay: Effect on pro-IL-1beta expression in cytosolic luciferase-transfected mouse B16-F10 cells xenografted in C57BL/6 mouse at 25 mg/kg, ip administered thrice weekly measured after 14 days by Western blot analysis; format: functional, organism-based; conditions: time 14.0 day; outline: as §3
[20] = test system: B16-F10; assay: Antiproliferative activity against cytosolic luciferase-transfected mouse B16-F10 cells xenografted in C57BL/6 mouse assessed as effect on cell growth at 25 mg/kg, ip administered thrice weekly measured after 5 days; format: functional, organism-based; conditions: time 5.0 day
[21] = test system: B16-F10; assay: Antiproliferative activity against LPS-treated mouse B16-F10 cells co-cultured with mouse peritoneal macrophages assessed as decrease in cell growth at 1 uM incubated for 30 mins followed by ATP stimulation for 1 hr measured after 48 hrs by cell counting method; format: functional, cell-based; conditions: time 49.5 hrs
Outline: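 Transwell co-culture (0.4 µm pores), 48 h: peritoneal macrophages from C57BL/6 mice (2 × 10^5, lower well) primed with LPS 1 µg/mL 2 h, then DMSO or compound 1 µM 30 min, then ATP 1 h; B16-F10 cells (2 × 10^3) in upper insert; tumor cells removed after 48 h and counted by image-based cytometer.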

[22] = Metabolic stability in human liver microsomes assessed as intrinsic clearance measured per mg protein at 1 uM measured upto 60 mins by LC-MS/MS analysis; format: ADME, Microsome; conditions: read-out: CLH
Outline: (§4)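 Pooled human or CD-1 male mouse liver microsomes at 0.5 mg/mL with test compound 1 µM in 50 mM phosphate pH 7.4 and 3 mM MgCl2, preincubated 10 min at 37 °C. Percent parent remaining vs 0 min measured by LC-MS/MS. Cli = k/microsomal conc. × 1000; mean ± SD, n = 2.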

[23] = Metabolic stability in mouse liver microsomes assessed as intrinsic clearance measured per mg protein at 1 uM measured upto 60 mins by LC-MS/MS analysis; format: ADME, Microsome; conditions: read-out: CLH; outline: as §4
[24] = Metabolic stability in human liver microsomes assessed as half life measured per mg protein at 1 uM measured upto 60 mins by LC-MS/MS analysis; format: ADME, Microsome; outline: as §4
[25] = Metabolic stability in mouse liver microsomes assessed as half life measured per mg protein at 1 uM measured upto 60 mins by LC-MS/MS analysis; format: ADME, Microsome; outline: as §4

SMILES	Activity [1]	Activity [2]	Activity [3]	Activity [4]	Activity [5]	Activity [6]	Activity [7]	Activity [8]	Activity [9]	Activity [10]	Activity [11]	Activity [12]	Activity [13]	Activity [14]	Activity [15]	Activity [16]	Activity [17]	Activity [18]	Activity [19]	Activity [20]	further results
Nc1ccc(S(=O)(=O)N2Cc3ccccc3C[C@H]2C(=O)Nc2c3c(cc4c2CCC4)CCC3)cc1	Non-Toxic	inactive	inactive	inactive	inactive	Active	Active	inactive	inactive	inactive	inactive	Active	Active	Active	inactive	inactive	inactive	inactive	inactive	inactive	Activity [21]: Active; microsomal CLint at 1 µM [22]: 28.7 µL/min/mg; microsomal CLint at 1 µM [23]: 270 µL/min/mg; half-life at 1 µM [24]: 48.3 min; half-life at 1 µM [25]: 5.1 min
Nc1ccc(S(=O)(=O)N[C@@H](Cc2ccc(O)cc2)C(=O)Nc2c3c(cc4c2CCC4)CCC3)cc1	Non-Toxic	inactive	inactive	inactive	inactive	Active	Active	inactive	inactive	inactive	inactive	Active	Active	Active	inactive	inactive	inactive	inactive	inactive	inactive	Activity [21]: Active; microsomal CLint at 1 µM [22]: 31.9 µL/min/mg; microsomal CLint at 1 µM [23]: 124 µL/min/mg; half-life at 1 µM [24]: 46.2 min; half-life at 1 µM [25]: 11.2 min
